# Tested on: RAW264.7
# Experiment: Antiinflammatory activity in mouse RAW264.7 cells assessed as inhibition of LPS-induced NO production by MTT assay
# Assay type: functional, cell-based
# Settings: in the assay text read “Griess assay” for “MTT assay”
# Method in brief: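 RAW 264.7 mouse macrophages in RPMI 1640 with 10% heat-inactivated FBS, penicillin and streptomycin, seeded 1 × 10⁵ cells/well, adhered 2 h at 37 °C, 5% CO₂. Stimulated with LPS 1 µg/mL for 24 h with or without test agents at various concentrations (DMSO, 0.2% v/v final). Supernatant nitrite read with Griess reagent against a nitrite standard line. MTT viability after 24 h.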
row,SMILES,IC50
1,Oc1ccc(CC[C@@H](O)CC/C=C/c2ccccc2)cc1O,3.86 µM
2,CC(=O)O[C@H](CC/C=C/c1ccc(O)cc1)CCc1ccc(O)c(O)c1,15.6 µM
3,O=C(CC/C=C/c1ccc(O)cc1)CCc1ccc(O)cc1,8.93 µM
4,C[C@]12CCC(=O)C=C1CC[C@@H]1[C@@H]2[C@@H](O)C[C@@]2(C)[C@H]1CC[C@]2(O)C(=O)CO [HYDROCORTISONE],40.6 µM
5,Oc1ccc(CC[C@H](O)CC/C=C/c2ccccc2)cc1O,7.34 µM
6,COc1cc(CCC(=O)CCCCc2ccc(O)cc2)ccc1O,10.6 µM
7,Oc1ccc(CCCC[C@H](O)CCc2ccc(O)c(O)c2)cc1,5.83 µM
8,CC(=O)O[C@H](CCCCc1ccc(O)cc1)CCc1ccc(O)c(O)c1,28.5 µM
9,CC(=O)O[C@@H](CCCCc1ccc(O)cc1)CCc1ccc(O)c(O)c1,49.5 µM
10,COc1ccc2c(c1)c(CC(=O)O)c(C)n2C(=O)c1ccc(Cl)cc1 [INDOMETHACIN],13 µM
11,Oc1ccc(/C=C/CC[C@@H](O)CCc2ccc(O)c(O)c2)cc1,20.6 µM
12,O=C(CC/C=C/c1ccccc1)CCc1ccc(O)cc1,6.98 µM
13,COc1cc(CCC(=O)/C=C/CCc2ccc(O)cc2)ccc1O,2.69 µM
14,Oc1ccc(CCCC[C@@H](O)CCc2ccc(O)c(O)c2)cc1,9.66 µM
15,O=C(/C=C/C=C/c1ccc(O)cc1)CCc1ccc(O)cc1,4.79 µM
16,Oc1ccc(/C=C/CC[C@H](O)CCc2ccc(O)cc2)cc1,9.83 µM
17,CC(=O)O[C@@H](CC/C=C/c1ccc(O)cc1)CCc1ccc(O)c(O)c1,6.54 µM
18,Oc1ccc(/C=C/CC[C@@H](O)CCc2ccc(O)cc2)cc1,16.1 µM
19,O=C(CCCCc1ccc(O)cc1)CCc1ccc(O)cc1,5.58 µM
20,Oc1ccc(/C=C/CC[C@H](O)CCc2ccc(O)c(O)c2)cc1,42 µM

# From ChEMBL document CHEMBL1268859, “Diarylheptanoids from the Rhizomes of Curcuma kwangsiensis” (J Nat Prod, 2010)
